Reference: ChEMBL document CHEMBL1124245, “Investigation of the structural parameters involved in the mu and delta opioid receptor discrimination of linear enkephalin-related peptides” (J Med Chem, 1988)
Numbered stars: 1 amine (or outer) side, 2 acyl side, 3 side chain; on linkers, the order of the positions; unused ones are H or OH. Square brackets hold non-standard residues; d marks the D form. Peptide text beside a SMILES is read from it. X1 = CC[C@H](O)[C@H](N[*:1])C(=O)[*:2]; azaGly = NNC(=O)O

How the values were obtained:
[1] = molecular target: Opioid receptors; mu & delta (Homo sapiens, UniProt P41143+P35372); assay: Inhibition of electrically evoked contraction of guinea pig ileum (myenteric plexus;longitudinal muscle)[agonist action at mu 1 opioid receptors) and inhibition of electrically evoked contraction of mouse vas deferens (agonist action at delta 1 opioid receptor); type: functional, tissue-based
Mu-type opioid receptor [2] = molecular target: Mu-type opioid receptor (Rattus norvegicus, UniProt P33535); assay: Inhibition of [3H]DAGO binding to mu 1 opioid receptor in rat brain membranes; type: cell membranes
Outline: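 Rat brain membranes, 0.6–0.7 mg protein, in 50 mM Tris-HCl pH 7.4 with 1 nM [3H]DAGO. Incubated 40 min at 35 °C, then filtered and washed with cold buffer. Bound radioactivity counted by scintillation. Nonspecific binding taken with 10 µM levorphanol, triplicates. Nine unlabeled-ligand concentrations, Hill-plot fit, Ki by Cheng-Prusoff. Three to six independent determinations.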

[3] = molecular target: T1, Delta-type opioid receptor (Rattus norvegicus, UniProt P33533); assay: Inhibition of [3H]DSLET binding to delta 1 opioid receptors in rat brain membranes; type: cell membranes
Mu-type opioid receptor [4] = molecular target: Mu-type opioid receptor (Cavia porcellus, UniProt P97266); assay: Inhibition of electrically evoked contraction of guinea pig ileum (myenteric plexus:longitudinal muscle preparation) by agonist action at mu 1 opioid receptors; type: functional, tissue-based
Outline: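 Electrically stimulated guinea pig ileum twitch. IC50 for half-maximal inhibition taken from six to eight log dose-response curves, six concentrations each. [Met]enkephalin IC50 measured on the same preparation. Agonist IC50 multiplied by the mean [Met]enkephalin IC50 divided by that assay's [Met]enkephalin IC50.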

Mus musculus [5] = species: Mus musculus; assay: Inhibitory activity after protection from beta-CNS-induced inactivation in MVD; type: functional
Mus musculus [6] = assay: Analgesic potency in mice after icv injection and 10 min before exposing to hot plate; type: functional
Outline: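 Albino mice, 24–28 g, given drug icv by hand (10 µL, modified 30-gauge needle). Jump latency timed on a 55 ± 0.2 °C hot plate 10 min later, experimenter blind. Cut-off 180 s = 100% analgesia. Percent analgesia = (Tt−Tc)/(180 s−Tc). 10 mice per point. AD50 and 95% confidence limits by Litchfield–Wilcoxon.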

Mus musculus [7] = species: Mus musculus; assay: Inhibitory activity before protection from beta-CNS-induced inactivation in MVD; type: functional
[8] = molecular target: T1, Delta-type opioid receptor; assay: Ability to inhibit the binding of [3H]DSLET to Opioid receptor delta 1 in rat brain membranes; type: cell membranes

Chain of Mu-type opioid receptor (Cavia porcellus, UniProt P97266) (P97266 whole entry): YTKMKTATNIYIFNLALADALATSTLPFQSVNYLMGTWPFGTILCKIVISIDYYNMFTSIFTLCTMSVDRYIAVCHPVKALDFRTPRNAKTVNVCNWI
T1 sequence (P33533 whole entry): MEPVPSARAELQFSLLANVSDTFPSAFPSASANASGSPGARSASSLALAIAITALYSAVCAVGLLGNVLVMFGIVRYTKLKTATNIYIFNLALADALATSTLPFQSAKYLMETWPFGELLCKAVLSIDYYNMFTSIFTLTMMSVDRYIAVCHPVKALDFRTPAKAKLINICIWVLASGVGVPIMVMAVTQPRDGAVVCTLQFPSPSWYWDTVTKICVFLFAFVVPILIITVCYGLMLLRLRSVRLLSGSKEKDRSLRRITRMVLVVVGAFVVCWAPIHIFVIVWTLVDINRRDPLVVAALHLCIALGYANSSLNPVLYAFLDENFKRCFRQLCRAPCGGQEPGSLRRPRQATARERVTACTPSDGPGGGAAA
Chain of Mu-type opioid receptor (Rattus norvegicus, UniProt P33535) (P33535 whole entry): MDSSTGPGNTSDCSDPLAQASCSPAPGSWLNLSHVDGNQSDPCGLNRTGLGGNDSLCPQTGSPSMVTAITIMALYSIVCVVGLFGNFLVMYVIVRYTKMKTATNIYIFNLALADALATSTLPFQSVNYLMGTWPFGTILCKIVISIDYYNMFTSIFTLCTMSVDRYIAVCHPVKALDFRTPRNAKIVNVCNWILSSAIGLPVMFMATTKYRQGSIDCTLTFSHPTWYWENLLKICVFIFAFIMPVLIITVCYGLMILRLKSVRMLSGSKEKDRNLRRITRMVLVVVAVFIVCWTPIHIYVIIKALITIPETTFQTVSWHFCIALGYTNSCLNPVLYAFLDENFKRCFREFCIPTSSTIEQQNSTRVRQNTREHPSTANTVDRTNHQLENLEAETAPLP

Row | Structure (SMILES) | IC50 [1] | Ki (Mu-type opioid receptor [2]) [nM] | Ki [3] [nM] | IC50 (Mu-type opioid receptor [4]) [nM] | IC50 (Mus musculus [5]; Mus musculus) [nM] | dose (Mus musculus [6]) [pmol/mouse] | IC50 (Mus musculus [7]; Mus musculus) [nM] | IC50 (Mus musculus [5]) [nM] | IC50 (Mus musculus [7]) [nM] | Ki [8] [nM]
1 | CCN(C(=O)CNC(=O)[C@@H](C)NC(=O)[C@@H](N)Cc1ccc(O)cc1)C(C)CC(C)C (stereo partly specified) | 1800 nM | 35.5 | 3450 | 216 |  |  |  |  |  | 
2 | CC(C)C[C@H](NC(=O)[C@H](Cc1ccccc1)NC(=O)CNC(=O)[C@@H](CO)NC(=O)[C@@H](N)Cc1ccc(O)cc1)C(=O)N[C@H](C(=O)O)[C@@H](C)O |  |  | 4.8 | 406 | 0.65 | 130 | 0.38 |  |  | 
3 | CC(C)C[C@H](NC(=O)[C@H](Cc1ccccc1)NC(=O)CNC(=O)[C@H](NC(=O)[C@@H](N)Cc1ccc(O)cc1)[C@H](C)O)C(=O)N[C@@H](CO)C(=O)O | 0.25 nM | 41.9 | 4.18 | 99 |  |  |  |  |  | 
4 | CC(C)C[C@H](NC(=O)[C@H](Cc1ccccc1)NC(=O)CNC(=O)[C@H](NC(=O)[C@@H](N)Cc1ccc(O)cc1)[C@H](C)O)C(=O)N[C@H](C(=O)O)[C@@H](C)O [listing 1 of 2 here] | 0.15 nM | 25.3 |  | 460 |  |  |  | 0.22 | 0.13 | 
5 | CC(C)C[C@H](NC(=O)[C@H](Cc1ccccc1)NC(=O)CNC(=O)[C@H](NC(=O)[C@@H](N)Cc1ccc(O)cc1)[C@H](C)O)C(=O)N[C@H](C(=O)O)[C@@H](C)O [listing 2 of 2 here] |  |  |  |  |  | 50 |  |  |  | 
6 | CC(C)C[C@H](NC(=O)[C@H](CC(C)C)NC(=O)[C@H](Cc1ccccc1)NC(=O)CNC(=O)[C@H](NC(=O)[C@@H](N)Cc1ccc(O)cc1)[C@H](C)O)C(=O)O | 0.41 nM | 38 | 2.65 | 260 |  |  |  |  |  | 
7 | CC(C)CC(C)NC(=O)CNC(=O)[C@H](C)NC(=O)[C@@H](N)Cc1ccc(O)cc1 (stereo partly specified) | >= 50000 nM |  |  | ≥ 50000 |  |  |  |  |  | 
8 | CC(C)CC(C)NC(=O)CNC(=O)[C@@H](CO)NC(=O)[C@@H](N)Cc1ccc(O)cc1 (stereo partly specified) | 990 nM | 43 | 1370 | 718 |  |  |  |  |  | 
9 | CC(C)CC(C)NC(=O)CNC(=O)[C@@H](COC(C)(C)C)NC(=O)[C@@H](N)Cc1ccc(O)cc1 (stereo partly specified) | 105 nM | 13.7 | 39 | 111 |  |  |  |  |  | 
10 | CC(C)C[C@H](NC(=O)[C@H](Cc1ccccc1)NC(=O)CNC(=O)[C@H](NC(=O)[C@@H](N)Cc1ccc(O)cc1)[C@H](C)O)C(=O)N1C[C@H](O)C[C@H]1C(=O)O | 1.1 nM | 43.8 | 7.6 | 88 |  | 252 |  |  |  | 
11 | CC(C)CCNC(=O)CNC(=O)[C@@H](C)NC(=O)[C@@H](N)Cc1ccc(O)cc1 | 3410 nM | 10 | 1020 | 323 |  |  |  |  |  | 
12 | CC(C)C[C@H](NC(=O)[C@H](CC(C)C)NC(=O)[C@H](Cc1ccccc1)NC(=O)CNC(=O)[C@@H](CO)NC(=O)[C@@H](N)Cc1ccc(O)cc1)C(=O)O | 2.45 nM | 158 | 9.12 | 257 |  | 610 |  |  |  | 
13 | CSCC[C@@H](NC(=O)[C@@H](N)Cc1ccc(O)cc1)C(=O)NCC(=O)NCCC(C)C | 733 nM | 15 | 600 | 154 |  |  |  |  |  | 
14 | CC(C)CC(C)NC(=O)CNC(=O)C(C)(C)NC(=O)[C@@H](N)Cc1ccc(O)cc1 (stereo partly specified) | 4720 nM | 171 | 6880 | 1850 |  |  |  |  |  | 
15 | CC(C)C[C@@H](C(=O)N[C@H](C(=O)O)[C@@H](C)O)N(C)C(=O)[C@H](Cc1ccccc1)NC(=O)CNC(=O)[C@H](NC(=O)[C@@H](N)Cc1ccc(O)cc1)[C@H](C)O | 1.33 nM | 157 | 30.7 | 224 |  |  |  |  |  | 
16 | CC(C)C[C@@H](C(=O)NCCO)N(C)C(=O)CNC(=O)[C@@H](C)NC(=O)[C@@H](N)Cc1ccc(O)cc1 | 3180 nM | 116 | 3810 | 379 |  |  |  |  |  | 
17 | CC(C)CC(C)NC(=O)CNC(=O)[C@@H](C)NC(=O)[C@@H](N)Cc1ccc(O)cc1 (stereo partly specified) | 1050 nM | 17 | 480 | 237 |  |  |  |  |  | 
18 | CC[C@H](O)[C@H](NC(=O)[C@@H](N)Cc1ccc(O)cc1)C(=O)NCC(=O)N[C@@H](Cc1ccccc1)C(=O)N[C@@H](CC(C)C)C(=O)N[C@H](C(=O)O)[C@@H](C)O (H-Y[X1]GFLT-OH) | 0.05 nM | 16 | 2.2 | 21.3 |  |  |  |  |  | 
19 | CC(C)C[C@H](NC(=O)[C@H](Cc1ccccc1)NC(=O)CNC(=O)NNC(=O)[C@@H](N)Cc1ccc(O)cc1)C(=O)N[C@H](C(=O)O)[C@@H](C)O (H-Y[azaGly]GFLT-OH) | 38 nM | 9790 | 395 | 14000 |  |  |  |  |  | 
20 | CC(C)C[C@@H](NC(=O)[C@H](Cc1ccccc1)NC(=O)CNC(=O)[C@@H](C)NC(=O)[C@@H](N)Cc1ccc(O)cc1)C(=O)O [DADLE] |  |  |  |  |  | 12 |  |  |  | 
21 | C[C@@H](NC(=O)[C@@H](N)Cc1ccc(O)cc1)C(=O)NCC(=O)N(C)[C@@H](Cc1ccccc1)C(=O)NCCO [DAMGO] |  |  |  | 11.5 | 2400 | 1 | 100 |  |  | 700
